Experiments:
Pf dUTPase = biological target: T1, Pf dUTPase (Plasmodium falciparum, UniProt Q8II92); assay: dUTPase biochemical assay
T1 sequence (Q8II92 1-173): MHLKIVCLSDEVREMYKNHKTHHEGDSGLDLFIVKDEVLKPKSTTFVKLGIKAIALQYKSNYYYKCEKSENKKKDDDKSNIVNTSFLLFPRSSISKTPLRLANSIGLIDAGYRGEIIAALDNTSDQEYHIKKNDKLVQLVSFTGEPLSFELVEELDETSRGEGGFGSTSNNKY

P. falciparum strain 3d7 = assay: erythrocyte-based P. falciparum strain 3d7 infection; format: cell-based; conditions: Plasmodium falciparum, 3D7, read-out: EC50 against P. falciparum in vitro
Summary of the method: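 P. falciparum was grown in erythrocytes. The primary screen used 1.25 μM, and ≥50% growth inhibition counted as a hit. Hits were retested in 8-point dose-response curves for EC₅₀ against sulfadoxine-resistant 3D7 and multidrug-resistant W2. Compounds with CC₅₀/EC₅₀ <5 (Huh7 cells) or that quenched fluorescence were excluded.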

[1] = biological target: Pf Adenylosuccinate Synthase (Plasmodium falciparum, UniProt Q9U8D3); assay: adenylosuccinate synthetase biochemical assay
[2] = biological target: T2, Pf N-Myristoyl Transferase (Plasmodium falciparum, UniProt Q8ILW6); assay: N-myristoyltransferase biochemical assay; conditions: read-out: NMT IC50, positive control
T2 sequence (Q8ILW6 1-410): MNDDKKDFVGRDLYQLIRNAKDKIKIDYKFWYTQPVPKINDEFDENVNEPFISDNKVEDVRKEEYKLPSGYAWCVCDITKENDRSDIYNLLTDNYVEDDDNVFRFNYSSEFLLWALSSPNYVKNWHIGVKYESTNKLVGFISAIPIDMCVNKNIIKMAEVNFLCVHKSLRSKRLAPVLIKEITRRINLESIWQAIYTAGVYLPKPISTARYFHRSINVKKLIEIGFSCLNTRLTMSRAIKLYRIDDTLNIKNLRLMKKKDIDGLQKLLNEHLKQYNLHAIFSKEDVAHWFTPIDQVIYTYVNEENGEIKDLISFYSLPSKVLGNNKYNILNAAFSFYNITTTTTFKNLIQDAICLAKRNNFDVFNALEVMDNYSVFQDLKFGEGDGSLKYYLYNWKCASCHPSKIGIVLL

Chain of Pf Adenylosuccinate Synthase (Q9U8D3 whole entry): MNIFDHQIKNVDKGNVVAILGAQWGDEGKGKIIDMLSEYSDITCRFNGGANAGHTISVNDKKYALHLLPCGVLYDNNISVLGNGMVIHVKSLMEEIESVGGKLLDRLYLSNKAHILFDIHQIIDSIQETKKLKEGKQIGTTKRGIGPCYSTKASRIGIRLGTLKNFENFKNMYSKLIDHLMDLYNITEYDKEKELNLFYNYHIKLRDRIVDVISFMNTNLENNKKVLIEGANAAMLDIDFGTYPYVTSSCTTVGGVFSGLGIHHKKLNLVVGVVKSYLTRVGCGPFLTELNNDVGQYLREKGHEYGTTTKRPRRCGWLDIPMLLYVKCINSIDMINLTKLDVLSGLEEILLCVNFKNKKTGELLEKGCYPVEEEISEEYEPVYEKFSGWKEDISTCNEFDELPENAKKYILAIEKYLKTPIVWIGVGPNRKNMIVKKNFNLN

O=c1ccn([C@H]2C[C@H](O)[C@@H](COC(c3ccccc3)(c3ccccc3)c3ccccc3)O2)c(=O)[nH]1 [2′-deoxy-5′-O-(triphenylmethyl)uridine] was tested, and the IC50 (Pf dUTPase) was 2.4 µM.
For O=P(O)(O)C(O)(Cc1ccccc1)P(=O)(O)O [(1-hydroxy-2-phenylethylidene)bis-phosphonic acid], the EC50 (P. falciparum strain 3d7) was ~7.05 µM.
With O=CN(O)CC(=O)O [Hadacidin] the IC50 [1] was 62 µM.
With O=C(O)C1=CC(=C(c2ccc(O)c(C(=O)O)c2)c2ccc(O)c(C(=O)O)c2)C=CC1=O [aurintricarboxylate] the IC50 [2] was ~3 µM.

Reference: PMC3108854 (Molecular and biochemical parasitology, 2010)
